Source: ChEMBL document CHEMBL1156100, “Design and synthesis of a simplified inhibitor for XIAP-BIR3 domain” (Bioorg Med Chem Lett, 2009)
The source made the active and inactive calls. The rule behind the calls is not given here.

Molecular target: T1, E3 ubiquitin-protein ligase XIAP (Homo sapiens, UniProt P98170)
Assay: Inhibition of XIAP BIR3 domain at 10 to 100 uM by competitive fluorescence polarization binding assay

T1 sequence (P98170 whole entry, the tested form may be a part): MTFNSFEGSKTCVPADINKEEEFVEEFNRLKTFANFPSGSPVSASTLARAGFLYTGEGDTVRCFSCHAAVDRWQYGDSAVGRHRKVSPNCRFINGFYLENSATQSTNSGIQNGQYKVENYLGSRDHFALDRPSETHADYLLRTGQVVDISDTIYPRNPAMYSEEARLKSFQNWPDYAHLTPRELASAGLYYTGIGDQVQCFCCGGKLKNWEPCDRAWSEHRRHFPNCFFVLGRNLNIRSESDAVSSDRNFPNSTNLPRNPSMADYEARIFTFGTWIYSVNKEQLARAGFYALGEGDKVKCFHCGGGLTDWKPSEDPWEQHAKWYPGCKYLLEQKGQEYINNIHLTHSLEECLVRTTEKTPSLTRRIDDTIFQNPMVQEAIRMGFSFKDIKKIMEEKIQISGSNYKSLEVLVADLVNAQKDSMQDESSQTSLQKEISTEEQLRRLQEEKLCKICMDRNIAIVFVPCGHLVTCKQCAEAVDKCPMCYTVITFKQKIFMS

SMILES	Activity
CN[C@@H](C)C(=O)Nc1nc2c(s1)CCC2C(=O)NCc1ccccc1 (stereo partly drawn)	Active
CN[C@@H](C)C(=O)Nc1nc2c(s1)CCC2C(=O)NC1CCCc2ccccc21 (mixture of isomers)	Active
C[C@H](N)C(=O)Nc1nc2c(s1)CCC2C(=O)NC1CCCc2ccccc21 (stereo partly drawn)	Active
C[C@H](N)C(=O)Nc1nc2c(s1)CCC2C(=O)NCc1ccccc1 (stereo partly drawn)	Active
CN[C@@H](C)C(=O)Nc1nc2c(s1)CCC2C(=O)NC(c1ccccc1)c1ccccc1 (stereo partly drawn)	Active
C[C@H](N)C(=O)Nc1nc2c(s1)CCC2C(=O)NC(c1ccccc1)c1ccccc1 (stereo partly drawn)	Active

Molecular target: T1, E3 ubiquitin-protein ligase XIAP
Assay: Inhibition of XIAP BIR3 domain at 100 uM by competitive fluorescence polarization binding assay

SMILES	Activity
C[C@H](N)C(=O)Nc1nc2c(s1)CCCCC2C(=O)NC(c1ccccc1)c1ccccc1 (stereo partly drawn)	inactive
C[C@H](N)C(=O)Nc1nc2c(s1)CCCCC2C(=O)NC1CCCc2ccccc21 (stereo partly drawn)	inactive
CN[C@@H](C)C(=O)Nc1nc2c(s1)CCCCC2C(=O)NC(c1ccccc1)c1ccccc1 (stereo partly drawn)	inactive
C[C@H](N)C(=O)Nc1nc2c(s1)CCCCC2C(=O)NCc1ccccc1 (stereo partly drawn)	inactive
CN[C@@H](C)C(=O)Nc1nc2c(s1)CCCCC2C(=O)NCc1ccccc1 (stereo partly drawn)	inactive
CN[C@@H](C)C(=O)Nc1nc2c(s1)CCCCC2C(=O)NC1CCCc2ccccc21 (stereo partly drawn)	inactive

Molecular target: T1, E3 ubiquitin-protein ligase XIAP
Assay: Inhibition of XIAP BIR3 domain by competitive fluorescence polarization binding assay
Outline: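 Competitive fluorescence polarization displacement assay using the XIAP BIR3 domain, with BV6 run in parallel as the reference compound. Binding affinity is expressed as Ki.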

SMILES	Ki [µM]
CN[C@@H](C)C(=O)Nc1nc2c(s1)CCC2C(=O)NC1CCCc2ccccc21 (mixture of isomers)	37
CN[C@@H](C)C(=O)Nc1nc2c(s1)CC[C@H]2C(=O)N[C@@H]1CCCc2ccccc21	5.58

Molecular target: T1, E3 ubiquitin-protein ligase XIAP
Assay: Inhibition of XIAP BIR3 domain at 10 to 100 uM by competitive fluorescence polarization binding assay relative to 1 uM BV6 control

SMILES	Activity
CN[C@@H](C)C(=O)Nc1nc2c(s1)CCC2C(=O)NC1CCCc2ccccc21 (mixture of isomers)	inactive
CN[C@@H](C)C(=O)Nc1nc2c(s1)CC[C@H]2C(=O)N[C@@H]1CCCc2ccccc21	Active

Further lines, results first:

Activity	SMILES
inactive	CN[C@@H](C)C(=O)Nc1nc2c(s1)CC[C@@H]2C(=O)NC1CCCc2ccccc21 (mixture of isomers)
inactive	CN[C@@H](C)C(=O)Nc1nc2c(s1)CC[C@H]2C(=O)N[C@H]1CCCc2ccccc21
